From ChEMBL document CHEMBL1938299, “Quinolinone-based agonists of S1P₁: use of a N-scan SAR strategy to optimize in vitro and in vivo activity” (Bioorg Med Chem Lett, 2012)
In brackets after ≈: the same amount, converted by molar mass.

How the values were obtained:
[1] = Efflux ratio of permeability in pig LLC-PK1 cells; assay type: ADME, cell-based, Sus scrofa
In short: (§1)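 LLC-PK1 porcine proximal tubule cell monolayers; apparent permeability (Papp) of test compound through the cells measured, along with efflux ratio.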

[2] = biological target: T1, Sphingosine 1-phosphate receptor 1 (Homo sapiens, UniProt P21453); experiment: Agonist activity at human S1P1 receptor expressed in human U2OS cells co-expressing eGFP assessed as receptor internalization into cytoplasm using Hoechst dye staining relative to 1-(4-(6-benzylbenzofuran-2-yl)-3- fluorobenzyl)azetidine-3-carboxylic acid; assay type: functional, cell-based
T1 sequence (P21453 whole entry): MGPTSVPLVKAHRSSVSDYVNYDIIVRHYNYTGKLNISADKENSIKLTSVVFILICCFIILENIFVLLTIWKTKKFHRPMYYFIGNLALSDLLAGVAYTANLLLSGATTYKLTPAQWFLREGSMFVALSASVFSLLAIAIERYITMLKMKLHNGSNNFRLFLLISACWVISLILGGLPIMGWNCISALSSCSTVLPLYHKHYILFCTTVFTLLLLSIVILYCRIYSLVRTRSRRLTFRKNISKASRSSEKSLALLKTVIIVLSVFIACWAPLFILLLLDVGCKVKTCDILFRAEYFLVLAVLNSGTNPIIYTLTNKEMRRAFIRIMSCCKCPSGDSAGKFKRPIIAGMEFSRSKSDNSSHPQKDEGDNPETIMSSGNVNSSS

[3] = Apparent permeability of the compound in pig LLC-PK1 cells; assay type: ADME, cell-based, Sus scrofa; in short: as §1
[4] = biological target: T1, Sphingosine 1-phosphate receptor 1; experiment: Agonist activity at human S1P1 receptor expressed in human U2OS cells co-expressing eGFP assessed as receptor internalization into cytoplasm using Hoechst dye staining; assay type: functional, cell-based
[5] = Solubility of the compound in phosphate-buffered saline at pH 7.4; assay type: physicochemical
In short: (§2)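 Compound solubility measured separately in 0.010 M aqueous HCl, in PBS at pH 7.4, and in simulated intestinal fluid.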

[6] = Solubility of the compound in simulated intestinal fluid at pH 7.4; assay type: physicochemical; in short: as §2
[7] = system: Rattus norvegicus; experiment: Immunosuppressive activity in Lewis rat assessed as reduction in circulating peripheral lymphocyte count at 1 mg/kg, po after 24 hrs relative to control; assay type: functional; design: scale not given: the % may be the effect or the level left
In short: (§3)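 Female Lewis rats (N = 5/group) given a single oral dose (0.30, 1.0 or 3.0 mg/kg) in 20% Captisol or HPBCD, 1% HPMC, 1% Pluronic F68, pH 2.0 with MSA. At 24 h, blood lymphocytes were counted as percent of vehicle control and total plasma compound measured. Significance by ANOVA/Dunnett's test versus vehicle.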

[8] = Intrinsic clearance in rat liver microsomes assessed per mg of protein after 30 mins; assay type: ADME, Microsome; details: read-out: CLH
In short: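 Test compound incubated with rat liver microsomes for 30 min. Percent turnover measured and used to estimate intrinsic clearance.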

[9] = Solubility of the compound in 0.010 M aqueous hydrogen chloride at pH 7.4; assay type: physicochemical; details: in the assay text read “hydrogen chloride” for “hydrogen chloride at pH 7.4”; in short: as §2
[10] = Plasma concentration in Lewis rat at 1 mg/kg, po after 24 hrs; assay type: ADME, organism-based; design: dose 1 mg/kg, route oral; in short: as §3
[11] = biological target: T2, Sphingosine 1-phosphate receptor 3 (Homo sapiens, UniProt Q99500); experiment: Agonist activity at human S1P3 receptor expressed in CHO-K1 cells co-expressing Gq/i5 G-protein assessed as calcium mobilization by FLIPR assay; assay type: functional, cell-based
T2 sequence (Q99500 whole entry): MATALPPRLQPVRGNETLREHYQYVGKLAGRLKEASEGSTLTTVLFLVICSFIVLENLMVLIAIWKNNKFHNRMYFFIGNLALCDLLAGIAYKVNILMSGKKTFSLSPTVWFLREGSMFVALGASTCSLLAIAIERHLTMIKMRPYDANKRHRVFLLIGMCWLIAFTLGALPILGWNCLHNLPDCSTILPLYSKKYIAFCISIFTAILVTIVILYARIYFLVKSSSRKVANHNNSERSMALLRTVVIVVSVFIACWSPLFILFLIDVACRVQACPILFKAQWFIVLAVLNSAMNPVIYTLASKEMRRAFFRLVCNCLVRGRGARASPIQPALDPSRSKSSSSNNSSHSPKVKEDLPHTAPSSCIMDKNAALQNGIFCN

[12] = Plasma concentration in Lewis rat at 30 mg/kg, po after 24 hrs; assay type: ADME, organism-based; design: dose 30 mg/kg, route oral
[13] = system: Rattus norvegicus; experiment: Immunosuppressive activity in Lewis rat assessed as reduction in circulating peripheral lymphocyte count at 30 mg/kg, po after 24 hrs relative to control; assay type: functional; design: scale not given: the % may be the effect or the level left
[14] = biological target: T2, Sphingosine 1-phosphate receptor 3; experiment: Agonist activity at human S1P3 receptor expressed in CHO-K1 cells co-expressing Gq/i5 G-protein assessed as calcium mobilization by FLIPR assay relative to S1P; assay type: functional, cell-based
In short: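 Ca2+ mobilization in CHO-K1 cells expressing hS1P3 and a chimeric Gq/i5 G-protein. Efficacy expressed as % relative to S1P; compounds not reaching >10% of control activity reported as greater than the highest concentration tested.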

[15] = Plasma concentration in Lewis rat at 0.3 mg/kg, po after 24 hrs; assay type: ADME, organism-based; design: dose 0.3 mg/kg, route oral; in short: as §3
[16] = system: Rattus norvegicus; experiment: Immunosuppressive activity in po dosed Lewis rat assessed as reduction in circulating peripheral lymphocyte count after 24 hrs; assay type: functional, organism-based; in short: as §3
[17] = system: Rattus norvegicus; experiment: Immunosuppressive activity in Lewis rat assessed as reduction in circulating peripheral lymphocyte count at 3 mg/kg, po after 24 hrs relative to control; assay type: functional; design: scale not given: the % may be the effect or the level left; in short: as §3
[18] = Volume of distribution at steady state in Sprague-Dawley rat at 1 mg/kg, iv; assay type: ADME, organism-based; design: dose 1 mg/kg, route intravenous; details: in vivo, read-out: Vdss
In short: (§4)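 Single intravenous dose of 1 mg/kg in DMSO vehicle to male Sprague–Dawley rats (N = 3/group). Clearance, steady-state volume of distribution and half-life were determined from plasma levels.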

[19] = Half life in Sprague-Dawley rat at 1 mg/kg, iv; assay type: ADME, organism-based; design: dose 1 mg/kg, route intravenous; details: in vivo; in short: as §4
[20] = AUC (0 to 24 hrs) in Sprague-Dawley rat at 3 mg/kg, po; assay type: ADME, organism-based, Plasma; design: time < 24 hr, dose 3 mg/kg, route oral; details: Sprague-Dawley, plasma
[21] = Plasma concentration in Lewis rat at 3 mg/kg, po after 24 hrs; assay type: ADME, organism-based; design: dose 3 mg/kg, route oral; in short: as §3
[22] = Clearance in Sprague-Dawley rat at 1 mg/kg, iv; assay type: ADME, organism-based; design: dose 1 mg/kg, route intravenous; details: Sprague-Dawley, in vivo; in short: as §4
[23] = system: Rattus norvegicus; experiment: Ratio of AUC (0 to 24 hrs) at 100 mg/kg, po to AUC (0 to 24 hrs) at 3 mg/kg, po in Sprague-Dawley rat; assay type: ADME, organism-based; details: in vivo
In short: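 Male Sprague–Dawley rats (N = 3/group) each received a single oral dose of 3 or 100 mg/kg, in 20% Captisol, 1% HPMC, 1% Pluronic F68, adjusted to pH 2.0 with MSA.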

[24] = AUC (0 to 24 hrs) in Sprague-Dawley rat at 100 mg/kg, po; assay type: ADME, organism-based; design: time < 24 hr, dose 100 mg/kg, route oral; details: plasma
[25] = Plasma protein binding in rat; assay type: ADME, cell-free; details: read-out: PPB (converted)
In short: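 Rat plasma protein binding measured in vitro, with bound and free compound separated by ultracentrifugation; reported as percent bound.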

[26] = Oral bioavailability in Sprague-Dawley rat at 3 mg/kg; assay type: ADME, organism-based; details: Sprague-Dawley, in vivo
In short: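 Bioavailability in male Sprague–Dawley rats (N = 3/group), calculated from AUC0–∞ values obtained after a 1 mg/kg iv dose (DMSO vehicle) and a 3 mg/kg po dose (20% Captisol, 1% HPMC, 1% pluronic F68, pH 2.0 with MSA).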

SMILES	efflux ratio [1]	Efficacy [2]	Papp [3]	EC50 [4]	solubility [5]	solubility [6]	microsomal CLint [8]	solubility [9]	concentration at 24 h [10]	EC50 [11]	Activity [7]	other results
FC(F)(F)c1cccc(-c2noc(-c3cc(-c4ccccc4)c(C(F)(F)F)s3)n2)c1		86%								> 25000 nM		concentration at 24 h [12]: 1100 ng/mL; Activity [13]: -66%
COc1ccncc1C(=O)NC(=O)Nc1ccc(-c2ccccc2)c(C(F)(F)F)c1			2.3 ×10⁻⁶ cm/s		6.6 µg/mL (≈ 15.9 µM)	16 µg/mL (≈ 38.5 µM)		17 µg/mL (≈ 40.9 µM)	63 ng/mL	> 25000 nM	-78%	
CCCCCCCCc1ccc(CC[C@](N)(CO)COP(=O)(O)O)cc1												Efficacy [14]: 35%
Cn1cc(C(=O)Nc2ccc(-c3ccccc3)c(C(F)(F)F)n2)c(=O)c2cnccc21	1	120%	6.7 ×10⁻⁶ cm/s	20 nM	2.4 µg/mL (≈ 5.66 µM)	10 µg/mL (≈ 23.6 µM)	< 14 µL/min/mg	< 1 µg/mL	130 ng/mL	> 2500 nM	-67%	concentration at 24 h [15]: 47 ng/mL; Activity [16]: Dose-dependent effect; Activity [17]: -76%; Vd [18]: 5.1 L/kg; half-life [19]: 24 h; AUC(0-t) at 24 h [20]: 12000 ng·h/mL; concentration at 24 h [21]: 640 ng/mL; clearance [22]: 2.5 mL/min/kg; Ratio AUC [23]: 11; AUC(0-t) at 24 h [24]: 130000 ng·h/mL; fraction unbound [25]: 0.02; bioavailability [26]: 110%
CCCCCCCCc1ccc(CCC(N)(CO)CO)cc1		115%										
CCCCCCCCCCCCC/C=C/[C@@H](O)[C@@H](N)COP(=O)(O)O		91%		18 nM								

The next lines start with results.

efflux ratio [1]	Efficacy [2]	Papp [3]	EC50 [4]	solubility [5]	solubility [6]	microsomal CLint [8]	solubility [9]	concentration at 24 h [10]	EC50 [11]	SMILES	Activity [7]	other results
1	120%	3.4 ×10⁻⁶ cm/s	29 nM	2.6 µg/mL (≈ 6.14 µM)	6.1 µg/mL (≈ 14.4 µM)	< 14 µL/min/mg	< 1 µg/mL	140 ng/mL	> 2500 nM	Cn1cc(C(=O)Nc2ccc(-c3ccccc3)c(C(F)(F)F)c2)c(=O)c2ccncc21	-36%	
1.4	86%	16 ×10⁻⁶ cm/s	4100 nM			< 14 µL/min/mg			> 2500 nM	Cn1cc(C(=O)Nc2ccc(-c3ccccc3)c(C(F)(F)F)c2)c(=O)c2ncccc21		
	59%	< 1 ×10⁻⁶ cm/s	1100 nM			< 14 µL/min/mg			> 2500 nM	Cn1cc(C(=O)Nc2cc(C(F)(F)F)c(-c3ccccc3)cn2)c(=O)c2ccccc21		
1.6	110%	18 ×10⁻⁶ cm/s	310 nM	< 1 µg/mL	6.7 µg/mL (≈ 15.8 µM)	18 µL/min/mg	23 µg/mL (≈ 54.3 µM)		> 2500 nM	Cn1cc(C(=O)Nc2ccc(-c3cccnc3)c(C(F)(F)F)c2)c(=O)c2ccccc21		
